{"source": "ChEMBL document CHEMBL1138567", "about": "“Regioselective synthesis and antimicrobial screening of novel ketocarbazolodispiropyrrolidine derivatives” (2009)", "data": [{"tested_on": "Salmonella enterica subsp. enterica serovar Typhi str. CT18", "test": "Antimicrobial activity against Salmonella typhi at 50 ug/ml after 24 hrs by agar diffusion method", "format": "functional", "conditions": "read-out: IZ", "outline": "(§1)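 Agar well diffusion: about 9 ml nutrient agar in 9 cm Petri plates, seeded with the test organism. Wells cut with a cork borer and loaded with test compound at 25–100 per ml; tetracycline as control. Plates incubated 24 h at 37 °C. Read-out is the average diameter of the inhibition zone around each well, in mm.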", "units": {"zone of inhibition at 50 µg/mL": "mm"}, "values": [{"smiles": "Cc1ccc([C@@H]2CN(C)C3(C(=O)c4ccccc4C3=O)[C@]23CCc2c([nH]c4ccccc24)C3=O)cc1", "zone of inhibition at 50 µg/mL": 9}, {"smiles": "CN1C[C@@H](c2ccc(Br)cc2)[C@@]2(CCc3c([nH]c4ccccc34)C2=O)[C@]12C(=O)Nc1ccccc12", "zone of inhibition at 50 µg/mL": 9}, {"smiles": "CN1C[C@@H](c2ccc(Br)cc2)[C@@]2(CCc3c([nH]c4ccccc34)C2=O)C12C(=O)c1ccccc1C2=O", "zone of inhibition at 50 µg/mL": 9}]}, {"tested_on": "Salmonella enterica subsp. enterica serovar Typhi str. CT18", "test": "Antimicrobial activity against Salmonella typhi at 75 ug/ml after 24 hrs by agar diffusion method", "format": "functional", "conditions": "read-out: IZ", "outline": "as §1", "units": {"zone of inhibition at 75 µg/mL": "mm"}, "values": [{"smiles": "Cc1ccc([C@@H]2CN(C)C3(C(=O)c4ccccc4C3=O)[C@]23CCc2c([nH]c4ccccc24)C3=O)cc1", "zone of inhibition at 75 µg/mL": 14}, {"smiles": "CN1C[C@@H](c2ccc(Br)cc2)[C@@]2(CCc3c([nH]c4ccccc34)C2=O)[C@]12C(=O)Nc1ccccc12", "zone of inhibition at 75 µg/mL": 13}, {"smiles": "CN1C[C@@H](c2ccc(Br)cc2)[C@@]2(CCc3c([nH]c4ccccc34)C2=O)C12C(=O)c1ccccc1C2=O", "zone of inhibition at 75 µg/mL": 18}]}, {"tested_on": "Staphylococcus aureus", "test": "Antimicrobial activity against Staphylococcus aureus at 75 ug/ml after 24 hrs by agar diffusion method", "format": "functional", "conditions": "read-out: IZ", "outline": "(§2)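 Agar well diffusion: petri plates (9 cm) with about 9 ml nutrient agar, seeded with the test organism. Wells cut with a cork borer and loaded with test compound at 25, 50, 75 or 100 per ml; tetracycline as control. Incubated 37 °C for 24 h; average inhibition-zone diameter around wells measured (mm).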", "units": {"zone of inhibition at 75 µg/mL": "mm"}, "values": [{"smiles": "Cc1ccc([C@@H]2CN(C)C3(C(=O)c4ccccc4C3=O)[C@]23CCc2c([nH]c4ccccc24)C3=O)cc1", "zone of inhibition at 75 µg/mL": 18}, {"smiles": "CN1C[C@@H](c2ccc(Br)cc2)[C@@]2(CCc3c([nH]c4ccccc34)C2=O)[C@]12C(=O)Nc1ccccc12", "zone of inhibition at 75 µg/mL": 18}, {"smiles": "CN1C[C@@H](c2ccc(Br)cc2)[C@@]2(CCc3c([nH]c4ccccc34)C2=O)C12C(=O)c1ccccc1C2=O", "zone of inhibition at 75 µg/mL": 19}]}, {"tested_on": "Proteus vulgaris", "test": "Antimicrobial activity against Proteus vulgaris at 50 ug/ml after 24 hrs by agar diffusion method", "format": "functional", "conditions": "read-out: IZ", "outline": "as §2", "units": {"zone of inhibition at 50 µg/mL": "mm"}, "values": [{"smiles": "CN1C[C@@H](c2ccc(Br)cc2)[C@@]2(CCc3c([nH]c4ccccc34)C2=O)[C@]12C(=O)Nc1ccccc12", "zone of inhibition at 50 µg/mL": 14}, {"smiles": "CN1C[C@@H](c2ccc(Br)cc2)[C@@]2(CCc3c([nH]c4ccccc34)C2=O)C12C(=O)c1ccccc1C2=O", "zone of inhibition at 50 µg/mL": 13}]}, {"tested_on": "Staphylococcus aureus", "test": "Antimicrobial activity against Staphylococcus aureus at 50 ug/ml after 24 hrs by agar diffusion method", "format": "functional", "conditions": "read-out: IZ", "outline": "as §2", "units": {"zone of inhibition at 50 µg/mL": "mm"}, "values": [{"smiles": "Cc1ccc([C@@H]2CN(C)C3(C(=O)c4ccccc4C3=O)[C@]23CCc2c([nH]c4ccccc24)C3=O)cc1", "zone of inhibition at 50 µg/mL": 14}, {"smiles": "CN1C[C@@H](c2ccc(Br)cc2)[C@@]2(CCc3c([nH]c4ccccc34)C2=O)[C@]12C(=O)Nc1ccccc12", "zone of inhibition at 50 µg/mL": 15}, {"smiles": "CN1C[C@@H](c2ccc(Br)cc2)[C@@]2(CCc3c([nH]c4ccccc34)C2=O)C12C(=O)c1ccccc1C2=O", "zone of inhibition at 50 µg/mL": 12}]}, {"tested_on": "Proteus mirabilis", "test": "Antimicrobial activity against Proteus mirabilis at 25 ug/ml after 24 hrs by agar diffusion method", "format": "functional", "conditions": "read-out: IZ", "outline": "as §2", "units": {"zone of inhibition at 25 µg/mL": "mm"}, "values": [{"smiles": "Cc1ccc([C@@H]2CN(C)C3(C(=O)c4ccccc4C3=O)[C@]23CCc2c([nH]c4ccccc24)C3=O)cc1", "zone of inhibition at 25 µg/mL": 9}, {"smiles": "CN1C[C@@H](c2ccc(Br)cc2)[C@@]2(CCc3c([nH]c4ccccc34)C2=O)[C@]12C(=O)Nc1ccccc12", "zone of inhibition at 25 µg/mL": 11}, {"smiles": "CN1C[C@@H](c2ccc(Br)cc2)[C@@]2(CCc3c([nH]c4ccccc34)C2=O)C12C(=O)c1ccccc1C2=O", "zone of inhibition at 25 µg/mL": 9}]}, {"tested_on": "Proteus vulgaris", "test": "Antimicrobial activity against Proteus vulgaris at 75 ug/ml after 24 hrs by agar diffusion method", "format": "functional", "conditions": "read-out: IZ", "outline": "as §2", "units": {"zone of inhibition at 75 µg/mL": "mm"}, "values": [{"smiles": "Cc1ccc([C@@H]2CN(C)C3(C(=O)c4ccccc4C3=O)[C@]23CCc2c([nH]c4ccccc24)C3=O)cc1", "zone of inhibition at 75 µg/mL": 9}, {"smiles": "CN1C[C@@H](c2ccc(Br)cc2)[C@@]2(CCc3c([nH]c4ccccc34)C2=O)[C@]12C(=O)Nc1ccccc12", "zone of inhibition at 75 µg/mL": 18}, {"smiles": "CN1C[C@@H](c2ccc(Br)cc2)[C@@]2(CCc3c([nH]c4ccccc34)C2=O)C12C(=O)c1ccccc1C2=O", "zone of inhibition at 75 µg/mL": 16}]}, {"tested_on": "Staphylococcus aureus", "test": "Antimicrobial activity against Staphylococcus aureus at 25 ug/ml after 24 hrs by agar diffusion method", "format": "functional", "conditions": "read-out: IZ", "outline": "as §2", "units": {"zone of inhibition at 25 µg/mL": "mm"}, "values": [{"smiles": "Cc1ccc([C@@H]2CN(C)C3(C(=O)c4ccccc4C3=O)[C@]23CCc2c([nH]c4ccccc24)C3=O)cc1", "zone of inhibition at 25 µg/mL": 9}, {"smiles": "CN1C[C@@H](c2ccc(Br)cc2)[C@@]2(CCc3c([nH]c4ccccc34)C2=O)[C@]12C(=O)Nc1ccccc12", "zone of inhibition at 25 µg/mL": 11}]}, {"tested_on": "Salmonella enterica subsp. enterica serovar Typhi str. CT18", "test": "Antimicrobial activity against Salmonella typhi at 100 ug/ml after 24 hrs by agar diffusion method", "format": "functional", "conditions": "read-out: IZ", "outline": "as §1", "units": {"zone of inhibition at 100 µg/mL": "mm"}, "values": [{"smiles": "Cc1ccc([C@@H]2CN(C)C3(C(=O)c4ccccc4C3=O)[C@]23CCc2c([nH]c4ccccc24)C3=O)cc1", "zone of inhibition at 100 µg/mL": 16}, {"smiles": "CN1C[C@@H](c2ccc(Br)cc2)[C@@]2(CCc3c([nH]c4ccccc34)C2=O)[C@]12C(=O)Nc1ccccc12", "zone of inhibition at 100 µg/mL": 16}, {"smiles": "CN1C[C@@H](c2ccc(Br)cc2)[C@@]2(CCc3c([nH]c4ccccc34)C2=O)C12C(=O)c1ccccc1C2=O", "zone of inhibition at 100 µg/mL": 19}]}, {"tested_on": "Proteus mirabilis", "test": "Antimicrobial activity against Proteus mirabilis at 50 ug/ml after 24 hrs by agar diffusion method", "format": "functional", "conditions": "read-out: IZ", "outline": "as §2", "units": {"zone of inhibition at 50 µg/mL": "mm"}, "values": [{"smiles": "Cc1ccc([C@@H]2CN(C)C3(C(=O)c4ccccc4C3=O)[C@]23CCc2c([nH]c4ccccc24)C3=O)cc1", "zone of inhibition at 50 µg/mL": 11}, {"smiles": "CN1C[C@@H](c2ccc(Br)cc2)[C@@]2(CCc3c([nH]c4ccccc34)C2=O)[C@]12C(=O)Nc1ccccc12", "zone of inhibition at 50 µg/mL": 14}, {"smiles": "CN1C[C@@H](c2ccc(Br)cc2)[C@@]2(CCc3c([nH]c4ccccc34)C2=O)C12C(=O)c1ccccc1C2=O", "zone of inhibition at 50 µg/mL": 11}]}, {"tested_on": "Proteus mirabilis", "test": "Antimicrobial activity against Proteus mirabilis at 75 ug/ml after 24 hrs by agar diffusion method", "format": "functional", "conditions": "read-out: IZ", "outline": "as §2", "units": {"zone of inhibition at 75 µg/mL": "mm"}, "values": [{"smiles": "Cc1ccc([C@@H]2CN(C)C3(C(=O)c4ccccc4C3=O)[C@]23CCc2c([nH]c4ccccc24)C3=O)cc1", "zone of inhibition at 75 µg/mL": 14}, {"smiles": "CN1C[C@@H](c2ccc(Br)cc2)[C@@]2(CCc3c([nH]c4ccccc34)C2=O)[C@]12C(=O)Nc1ccccc12", "zone of inhibition at 75 µg/mL": 16}, {"smiles": "CN1C[C@@H](c2ccc(Br)cc2)[C@@]2(CCc3c([nH]c4ccccc34)C2=O)C12C(=O)c1ccccc1C2=O", "zone of inhibition at 75 µg/mL": 14}]}, {"tested_on": "Proteus mirabilis", "test": "Antimicrobial activity against Proteus mirabilis at 100 ug/ml after 24 hrs by agar diffusion method", "format": "functional", "conditions": "read-out: IZ", "outline": "as §2", "units": {"zone of inhibition at 100 µg/mL": "mm"}, "values": [{"smiles": "Cc1ccc([C@@H]2CN(C)C3(C(=O)c4ccccc4C3=O)[C@]23CCc2c([nH]c4ccccc24)C3=O)cc1", "zone of inhibition at 100 µg/mL": 18}, {"smiles": "CN1C[C@@H](c2ccc(Br)cc2)[C@@]2(CCc3c([nH]c4ccccc34)C2=O)[C@]12C(=O)Nc1ccccc12", "zone of inhibition at 100 µg/mL": 18}, {"smiles": "CN1C[C@@H](c2ccc(Br)cc2)[C@@]2(CCc3c([nH]c4ccccc34)C2=O)C12C(=O)c1ccccc1C2=O", "zone of inhibition at 100 µg/mL": 16}]}, {"tested_on": "Proteus vulgaris", "test": "Antimicrobial activity against Proteus vulgaris at 25 ug/ml after 24 hrs by agar diffusion method", "format": "functional", "conditions": "read-out: IZ", "outline": "as §2", "units": {"zone of inhibition at 25 µg/mL": "mm"}, "values": [{"smiles": "CN1C[C@@H](c2ccc(Br)cc2)[C@@]2(CCc3c([nH]c4ccccc34)C2=O)[C@]12C(=O)Nc1ccccc12", "zone of inhibition at 25 µg/mL": 11}, {"smiles": "CN1C[C@@H](c2ccc(Br)cc2)[C@@]2(CCc3c([nH]c4ccccc34)C2=O)C12C(=O)c1ccccc1C2=O", "zone of inhibition at 25 µg/mL": 9}]}, {"tested_on": "Proteus vulgaris", "test": "Antimicrobial activity against Proteus vulgaris at 100 ug/ml after 24 hrs by agar diffusion method", "format": "functional", "conditions": "read-out: IZ", "outline": "as §2", "units": {"zone of inhibition at 100 µg/mL": "mm"}, "values": [{"smiles": "Cc1ccc([C@@H]2CN(C)C3(C(=O)c4ccccc4C3=O)[C@]23CCc2c([nH]c4ccccc24)C3=O)cc1", "zone of inhibition at 100 µg/mL": 12}, {"smiles": "CN1C[C@@H](c2ccc(Br)cc2)[C@@]2(CCc3c([nH]c4ccccc34)C2=O)[C@]12C(=O)Nc1ccccc12", "zone of inhibition at 100 µg/mL": 21}, {"smiles": "CN1C[C@@H](c2ccc(Br)cc2)[C@@]2(CCc3c([nH]c4ccccc34)C2=O)C12C(=O)c1ccccc1C2=O", "zone of inhibition at 100 µg/mL": 18}]}, {"tested_on": "Staphylococcus aureus", "test": "Antimicrobial activity against Staphylococcus aureus at 100 ug/ml after 24 hrs by agar diffusion method", "format": "functional", "conditions": "read-out: IZ", "outline": "as §2", "units": {"zone of inhibition at 100 µg/mL": "mm"}, "values": [{"smiles": "Cc1ccc([C@@H]2CN(C)C3(C(=O)c4ccccc4C3=O)[C@]23CCc2c([nH]c4ccccc24)C3=O)cc1", "zone of inhibition at 100 µg/mL": 21}, {"smiles": "CN1C[C@@H](c2ccc(Br)cc2)[C@@]2(CCc3c([nH]c4ccccc34)C2=O)[C@]12C(=O)Nc1ccccc12", "zone of inhibition at 100 µg/mL": 22}, {"smiles": "CN1C[C@@H](c2ccc(Br)cc2)[C@@]2(CCc3c([nH]c4ccccc34)C2=O)C12C(=O)c1ccccc1C2=O", "zone of inhibition at 100 µg/mL": 21}]}]}
